# High-throughput results (PubChem BioAssay)
# procasp7 counter – counter-screen for procaspase-3 activators: activators of human procaspase-7 | actives 0.093% (n = 330,000) | activation, % at 8.5 µM | recombinant procaspase-7, Ac-DEVD-pNA absorbance 405 nm; D23A/D198A/D206A triple mutant, cannot self-cleave; scale: DMSO 0, 5 µM enzyme 100;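 active = percent activation above the screen-wide mean plus 3 SD, cut at about 25% in these data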
# Target sequence (P55210 whole entry D23A/D198A/D206A): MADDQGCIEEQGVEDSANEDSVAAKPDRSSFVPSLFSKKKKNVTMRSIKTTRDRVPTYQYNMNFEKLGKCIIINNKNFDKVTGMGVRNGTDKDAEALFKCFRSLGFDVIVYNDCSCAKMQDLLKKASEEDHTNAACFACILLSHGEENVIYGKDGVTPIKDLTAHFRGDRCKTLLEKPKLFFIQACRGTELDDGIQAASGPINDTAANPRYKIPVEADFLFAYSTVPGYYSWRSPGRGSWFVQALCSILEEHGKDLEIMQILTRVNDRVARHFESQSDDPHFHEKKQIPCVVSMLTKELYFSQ
#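 Test system: Procaspase-7 triple mutant (PC-7 D3A). Also added: Ac-DEVD-pNA substrate, 400 µM as added. Schedule: 1 h enzyme–compound preincubation and 2 h substrate reaction, both 25 °C. Signal: p-Nitroaniline absorbance at 405 nm, read at 0 and 120 min. Control set: low DMSO alone, high DMSO plus 5 µM PC-7.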
# proCasp3 act – activates human procaspase-3; activation, % at 8.5 µM; AID 463141; recombinant procaspase-3 D3A, Ac-DEVD-pNA absorbance 405 nm; P42574; actives 0.11% (n = 330,000);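 active = activation above the mean of all tested compounds plus 3 SD, cut at about 21% in these data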
# Target sequence (P42574 whole entry D9A/D28A/D175A): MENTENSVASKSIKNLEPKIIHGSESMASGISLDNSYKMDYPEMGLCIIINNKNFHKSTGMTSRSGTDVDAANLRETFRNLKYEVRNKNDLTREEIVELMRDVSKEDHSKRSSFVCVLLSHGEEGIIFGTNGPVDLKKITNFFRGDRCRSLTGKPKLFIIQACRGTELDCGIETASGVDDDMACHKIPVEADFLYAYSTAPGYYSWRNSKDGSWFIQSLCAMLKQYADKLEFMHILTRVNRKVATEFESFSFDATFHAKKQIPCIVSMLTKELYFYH
#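 Test system: Procaspase-3 D3A mutant, all three cleavage aspartates alanine | Dosing: Single dose, 8.5 µM nominal compound, 0.8% DMSO | Schedule: 1 h preincubation, 2 h reaction | Technique: 405 nm absorbance of p-nitroaniline, reads at 0 and 120 min | Repeats: One well per compound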
# IMP-1 inhibitor – blocks Pseudomonas aeruginosa IMP-1 metallo-beta-lactamase; purified IMP-1, nitrocefin hydrolysis, epi-absorbance fluorescence; inhibition, % at 5.6 µM; actives 0.45% (n = 290,000); AID 1556;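 active = inhibition above the mean plus 3 SD of all compounds in the same screening run, cut at about 4.5% in these data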
#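 Assay system: purified recombinant IMP-1 beta-lactamase. Input: IMP-1 0.2 nM before substrate addition. Buffer or medium: Zinc- and detergent-supplemented HEPES buffer, pH 7.1. Schedule: 25 °C, 15 min preincubation, 25 min reaction. Signal: Epi-absorbance fluorescence, 480 nm excitation, 530 nm emission. Evaluation: percent inhibition from optical density relative to buffer-blank wells.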
# Neddyl block – blocks human cullin neddylation; calls only at 25 µM; P61081+Q13564; TR-FRET cullin neddylation, biochemical; actives 0.58% (n = 360,000); in the data active = inhibition above about 36%
# PolyA inh – blocks polyadenylation in yeast reporter cells; S. cerevisiae SKY197-pL101 polyadenylation reporter, beta-gal luminescence; efflux-impaired pdr1/pdr3 knockout yeast; score 100 = 6 SD above DMSO; activity score, % at 12 µM; actives 0.02% (n = 300,000); AID 1875;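 active = lowest replicate activity score at least 50, where 100 means six control SD above control mean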;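 also: yeast exposed to compound for 9 h at 30 °C; higher score means more reporter readthrough which indicates perturbed polyadenylation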
# VIM-2 inh – inhibitors of Pseudomonas aeruginosa VIM-2 metallo-beta-lactamase; purified VIM-2, nitrocefin hydrolysis, epi-absorbance fluorescence; inhibition, % at 5.6 µM; AID 1527; actives 0.89% (n = 290,000);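 active = inhibition above the mean of all tested compounds plus 3 SD, cutoff set per screening run, cut at about 7.5% in these data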;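 also: red hydrolysis product quenches plate fluorescence so inhibitors raise well fluorescence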
# Numbers stand for hits; n = inactive; x = no result given; + = active, no number. Compounds with a hit are over-represented: about 1.7% of the library has one in this group of screens.
SMILES,procasp7 counter,proCasp3 act,IMP-1 inhibitor,Neddyl block,PolyA inh,VIM-2 inh
O=C1NC(=O)/C(=C\c2ccc(O)cc2O)S1,n,n,6.0,n,n,n
CCC(=O)N1N=C(c2ccc(Cl)cc2)CC1c1ccco1 (stereo unspecified),n,n,n,n,n,9.5
O=C(O)c1cccc(N2CCCC2)c1,n,n,n,+,n,n
Cc1ccc2occ(/C=N/NC(=O)c3ccncc3)c(=O)c2c1,x,x,6.4,n,n,n
COc1ccc(C(=O)OCC(=O)c2ccc(C3CCCCC3)cc2)cc1,n,n,n,n,n,n
COc1ccccc1/C=c1\sc2nc(-c3cccs3)nn2c1=O,x,x,n,x,x,n
O=C(CSc1nnc(NC(=O)c2cccc(Cl)c2)s1)NCC1CCCO1 (stereo unspecified),n,n,n,n,n,8.6
COc1ccc(CCN2C(=O)CC(C(C)c3ccccc3)C2=O)cc1OC (stereo unspecified),n,n,24,n,n,n
CCOC(=O)c1c(CC(C)C)csc1/N=C/C1C(=O)CC(C)(C)CC1=O,n,n,9.1,n,n,n
CCOCCCNC(=O)c1ccc(/C=C2\Oc3ccccc3N(C)C2=O)cc1,n,n,n,x,n,7.7
O=C(NCc1cccc(Cl)c1)c1ccc(-n2ccnc2)c2ccoc12,x,x,x,n,x,x
O=C1CC2c3ccccc3CCN2C(=O)CN1Cc1ccccc1 (stereo unspecified),x,x,x,n,x,x
COc1ccc2c(c1)[nH]c1c(=O)n(CCN(C)C)cnc12,n,n,n,n,n,n
C=CCn1c(SCC(=O)N(C)C)nc2sc3c(c2c1=O)CCC3,n,n,n,n,n,8.4
COc1ccc(S(=O)(=O)c2ccc(O)cc2)cc1,n,n,n,n,n,n
CCOC(=O)NC1(Nc2ccc(C)cc2)Oc2ccccc2O1,n,n,n,n,n,n
COC(=O)c1sc(-c2ccc(C(C)(C)C)cc2)cc1NC(=O)c1ccccc1C(=O)O,n,n,n,+,n,n
CC(C)(C)C1CCc2c(sc(NC(=O)c3cc(C4CC4)on3)c2C#N)C1 (stereo unspecified),n,n,4.9,x,n,n
COc1ccc(-c2cc(NCCc3ccncc3)n3ncnc3n2)cc1,n,n,n,n,n,n
OC[C@@H]1[C@@H](c2ccc(Cl)cc2)C(c2cccc(Cl)c2)=NN1c1ccccc1,n,n,x,x,x,x
COc1ccccc1-c1nnc2sc(-c3ccc(N(C)C)cc3)nn12,n,n,15.5,x,n,n
CN1CCN(C(=O)c2cc3nc(-c4ccco4)cc(C(F)(F)F)n3n2)CC1,n,n,n,x,n,n
CN1CCN(C(=O)c2ccc3c(c2)N(Cc2ccc(F)cc2)C(=O)c2ccccc2S3=O)CC1 (stereo unspecified),n,n,n,n,n,n
CC(=NNC(=O)c1cccc(S(=O)(=O)N2CCOCC2)c1)c1ccccc1,n,n,x,n,x,x
CC(C)n1c(NCc2nc3ccccc3n2C)nc2ccccc21,n,n,n,n,n,n
SMILES,procasp7 counter,proCasp3 act,IMP-1 inhibitor,Neddyl block,PolyA inh,VIM-2 inh
CC(OC(=O)CNC(=O)C12CC3CC(CC(C3)C1)C2)C(=O)Nc1ncc(Cl)cc1Cl (stereo unspecified),n,n,n,n,n,n
O=C(NCCCn1ccnc1)C(=O)NCC1OCCN1S(=O)(=O)c1ccc(Br)cc1 (stereo unspecified),n,n,7.0,n,n,n
C=CCOC(=O)C(=O)/C=C/c1coc2ccccc2c1=O,n,n,n,n,n,8.3
CCN(CC)C(=O)c1csc([C@H]2C[C@H](O)[C@@H](CO)O2)n1,x,x,x,n,x,x
CCN(CC)C(=O)CSc1nc(O)c(Cc2ccccc2)c(=O)n1-c1ccccc1C,n,n,n,n,n,n
Cc1cccc(-c2cc3nc4c(c(N5CCCC(O)C5)n3n2)CCC4)c1 (stereo unspecified),n,n,n,+,n,n
C=CCn1c(N2CCCC2)nc2c1c(=O)[nH]c(=O)n2C,n,n,n,n,n,n
COc1ccc(CCn2c(O)cc3nn(-c4nc5ccccc5s4)c(=O)c-3c2C)cc1,n,n,n,+,n,n
CCCc1cc(C(=O)Nc2ccc(C)cc2)no1,n,n,n,n,n,n
COCCn1nnnc1C(CC(C)C)N1CCN(c2ccccc2)CC1 (stereo unspecified),n,n,n,n,n,n
CCCc1nn2c(=O)cc(CSCC(=O)Nc3nnc(C(C)C)s3)nc2s1,n,n,n,n,n,n
CC(=O)Nc1ccc(C(=O)CN2CCN(c3ccccc3)CC2)cc1,n,n,22,n,n,n
CC1CN(S(=O)(=O)c2ccc(C(=O)Nc3ccc(S(=O)(=O)N4CCOCC4)cc3)cc2)CC(C)O1 (stereo unspecified),n,n,n,n,n,n
CCCc1cc(NCCCO)n2c(nc3ccccc32)c1C#N,n,n,n,x,n,10
NS(=O)(=O)c1ccc2c(c1)C1C=CCC1C(C1CC=CCC1)N2 (stereo unspecified),n,n,13,n,n,n
COc1ccc2c(c1)cc(C(=O)N[C@@H](CCSC)C(=O)N1CCC[C@H]1C(=O)O)n2C,n,n,n,x,n,12
Cc1ccccc1CSc1nc2n(n1)C(c1cccs1)C1=C(CCCC1=O)N2 (stereo unspecified),n,n,n,+,n,n
COc1ccc(OCC(=O)NNC(=O)Cc2coc3cc(OC)ccc23)cc1,n,n,5.6,n,n,n
Cc1cc(/C=c2/sc3nc4ccccc4n3c2=O)c(C)n1-c1ccccn1,n,n,n,n,n,n
Cc1cc(/C=c2\sc3nc4ccccc4n3c2=O)c(C)n1-c1ccc(C(=O)O)cc1,x,x,n,+,n,n
Cc1cc(Cl)ccc1NC(=O)CN1CCN(C(=O)c2ccco2)CC1,n,n,n,n,n,n
Cc1nc2ccccc2c2oc(C(=O)N3CCC(C)CC3)cc12,n,n,n,n,n,11
COc1ccc2[nH]c(C(=O)O)c(NS(=O)(=O)c3ccc(C)cc3C)c2c1,n,n,n,+,n,n
O=C(NCCCN1CCCC1=O)C1CCN(S(=O)(=O)N2CCOCC2)CC1,x,x,n,n,n,n
COc1cc(OC)cc(C(=O)N2CCN(c3ccc(N4CCOCC4)nn3)CC2)c1,n,n,x,+,n,x
SMILES,procasp7 counter,proCasp3 act,IMP-1 inhibitor,Neddyl block,PolyA inh,VIM-2 inh
COCCN(C(=O)COC(=O)c1ccc(Br)o1)c1c(N)n(Cc2ccccc2)c(=O)[nH]c1=O,x,x,x,n,x,x
Cc1c(O)c(CN2CCCC2)cc2c3c(c(=O)oc12)CCC3,n,n,n,x,n,9.6
N#Cc1ccc(OCC(=O)NNC(=S)NC(=O)C2CC2)cc1,n,n,x,n,x,x
CN(C)c1ccc(/C=C/c2ccncc2)cc1,x,x,6.3,n,x,n
COc1ccc(CNC(=O)COC(=O)c2ccc(Br)cc2)cc1,n,n,n,n,n,n
Cc1[nH]c2ccc(C(=O)OC(C)C(=O)N(C)C3CCCCC3)cc2c1C (stereo unspecified),x,x,x,n,x,x
COC1=C(Nc2ccccc2)C(=O)c2ccccc2C1=O,n,n,n,n,n,10
